The source made the active and inactive calls. No cut-off for these calls is given here.

The values below come from ChEMBL document CHEMBL2062385, “Bone-targeting glycol and NSAIDS ester prodrugs of rhein: synthesis, hydroxyapatite affinity, stability, anti-inflammatory, ulcerogenicity index and pharmacokinetics studies” (Eur J Med Chem, 2012).

Data set [1] concerns Mus musculus. The experiment in a line: Antiinflammatory activity in Kunming mouse assessed as inhibition of xylene-induced auricle tumefaction at 0.2 mmol/kg, po qd administered prior to challenge for 5 days measured 30 mins post challenge. It is filed as functional. A digest of the protocol:
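Male Kunming mice (18-22 g), ten per group, dosed once daily for 5 days at 0.2 mmol/kg; controls got 0.9% NaCl. A 7 mm filter soaked in xylene was held on the right ear for 30 s, 1 h after the last dose. Mice were killed 30 min later and 7 mm ear punches taken. Inhibition = (1 − a/b)×100%, from tumefaction degree of control and test groups.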

The test system of another data set is Hydroxyapatite. The experiment in a line: Binding affinity to bone mineral hydroxyapatite after 30 mins by RP-HPLC analysis. A digest of the protocol:
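Each compound (10 mL, 0.1 mmol/L in water) stirred vigorously with 20, 40 or 80 mg hydroxyapatite for 30 min. Then analysed by HPLC on C18 with methanol/0.1% H3PO4 90:10 (pH 2.3), 25 °C, 1.0 mL/min, 254 nm detection. n = 3.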

Data set [2] in a line: Prodrug conversion at pH 7.4 assessed as hydrolysis up to 24 hrs by HPLC analysis. Format: physicochemical. The note with it: buffer, pH 7.4, 24 h. Summed up: (§1)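 Prodrugs held at 37 °C for up to 24 h in phosphate-buffered saline adjusted to pH 1.2 or pH 7.4. Samples taken at set intervals. Released parent drugs quantified by C18 HPLC with methanol/0.1% H3PO4 90:10 (pH 2.3), 25 °C, 1.0 mL/min, 254 nm. Run in triplicate.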

The nature of data set [3]: Prodrug conversion at pH 1.2 assessed as hydrolysis up to 24 hrs by HPLC analysis. It is filed as physicochemical. The note with it: buffer, pH 1.2, 24 h. A digest of the protocol: as §1
Data set [4] relates to Mus musculus. The experiment in a line: Ulcerogenic activity in Kunming mouse assessed as ulcer index at 1 mmol/kg, po measured after 4 hrs. It is filed as toxicity, organism-based. The note with it: in vivo. Summed up:
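Kunming mice of either sex (18-22 g), ten per group, fasted from food and water for 24 h. Then given 1.0 mmol/kg orally as a suspension in 1% methylcellulose. Killed at 4 h; stomachs fixed 30 min in 10% formaldehyde, opened along the greater curvature and ulcers measured under a magnifier. Ulcer index = summed lesion length (mm) per stomach averaged over 10 animals.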

Data set [5] in a line: Tmax in Sprague-Dawley rat at 5.26 mg/kg, po. Format: ADME, organism-based. More on the design: dose 5.26 mg/kg, route oral. The note with it: in vivo. A digest of the protocol:
(§2)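 SD rats of either sex (200 ± 20 g), six per group, dosed by gastric intubation after recovery from anesthesia. Arterial blood (~0.5 mL) drawn predose and at 0.17, 0.33, 0.5, 0.75, 1, 1.5, 2, 2.5, 3, 4, 5, 7 and 9 h. Plasma separated at once by centrifugation. Rhein in plasma measured by HPLC with diode-array detection.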

The nature of data set [6]: Cmax in Sprague-Dawley rat at 5.26 mg/kg, po. Conditions: in vivo. More on the design: dose 5.26 mg/kg, route oral. Format: ADME, organism-based. Summed up: as §2
Data set [7] in a line: AUC (0 to 9 hrs) in Sprague-Dawley rat at 5.26 mg/kg, po. Format: ADME, organism-based. Details: time < 9 hr, dose 5.26 mg/kg, route oral. The note with it: plasma. A digest of the protocol:
as §2

In data set [8] the test system is Rattus norvegicus. The experiment in a line: Cmax in Sprague-Dawley rat assessed as rhein at 10 mg/kg, po. Format: ADME, organism-based. Details: dose 10 mg/kg, route oral. The note with it: in vivo. Summed up: as §2
Data set [9] deals with Rattus norvegicus. Description: Tmax in Sprague-Dawley rat assessed as rhein at 10 mg/kg, po. Format: ADME, organism-based. Details: dose 10 mg/kg, route oral. Conditions: in vivo. A digest of the protocol:
as §2

Data set [10] can be described thus: AUC (0 to infinity) in Sprague-Dawley rat at 5.26 mg/kg, po. Details: time infinity, dose 5.26 mg/kg, route oral. Conditions: plasma. Format: ADME, organism-based. Summed up:
as §2

Data set [11] relates to Rattus norvegicus. The experiment in a line: MRT (0 to 9 hrs) in Sprague-Dawley rat assessed as rhein at 10 mg/kg, po. It is filed as ADME, organism-based. Details: dose 10 mg/kg, route oral. The note with it: in vivo. Summed up: as §2
Data set [12] is described as follows: Half life in Sprague-Dawley rat at 5.26 mg/kg, po. Format: ADME, organism-based. More on the design: dose 5.26 mg/kg, route oral. Conditions: in vivo. A digest of the protocol:
as §2

The nature of data set [13]: MRT (0 to 9 hrs) in Sprague-Dawley rat at 5.26 mg/kg, po. Format: ADME, organism-based. More on the design: dose 5.26 mg/kg, route oral. The note with it: in vivo. Summed up: as §2
Data set [14] relates to Rattus norvegicus. The experiment in a line: AUC (0 to infinity) in Sprague-Dawley rat assessed as rhein at 10 mg/kg, po. The note with it: in vivo. It is filed as ADME, organism-based, Plasma. More on the design: time infinity, dose 10 mg/kg, route oral. A digest of the protocol:
as §2

Data set [15] concerns Rattus norvegicus. Description: Half life in Sprague-Dawley rat assessed as rhein at 10 mg/kg, po. It is filed as ADME, organism-based. Details: dose 10 mg/kg, route oral. Conditions: in vivo. Summed up: as §2
The test system of data set [16] is Rattus norvegicus. The experiment in a line: MRT (0 to infinity) in Sprague-Dawley rat assessed as rhein at 10 mg/kg, po. Details: dose 10 mg/kg, route oral. Conditions: in vivo. Format: ADME, organism-based. Summed up:
as §2

Data set [17] relates to Rattus norvegicus. The experiment in a line: AUC (0 to 9 hrs) in Sprague-Dawley rat assessed as rhein at 10 mg/kg, po. Format: ADME, organism-based, Plasma. More on the design: time < 9 hr, dose 10 mg/kg, route oral. The note with it: in vivo. A digest of the protocol: as §2
Data set [18] can be described thus: MRT (0 to infinity) in Sprague-Dawley rat at 5.26 mg/kg, po. Format: ADME, organism-based. Details: dose 5.26 mg/kg, route oral. The note with it: in vivo. Summed up: as §2

With `CC(=O)Oc1cccc2c1C(=O)c1c(OC(C)=O)cc(C(=O)O)cc1C2=O` [DIACEREIN], the inhibition in vivo at 200 µmol/kg in the data set with Mus musculus [1] was 29.2%. The result in the data set with Hydroxyapatite was Active.
For the molecule `CC(C)Cc1ccc(C(C)C(=O)OCCOCCOC(=O)c2cc(O)c3c(c2)C(=O)c2cccc(O)c2C3=O)cc1` (stereo not given), the inhibition in vivo at 200 µmol/kg with Mus musculus [1] was 32.7%. Also, the Drug metabolism entry in data set [2] and in [3] was “Active” each time. Also, the outcome in the data set on Hydroxyapatite was Active. Moreover, the UI with Mus musculus [4] was found to be 5.8.
Turning to `CC(C)Cc1ccc(C(C)C(=O)O)cc1` (stereo not given) [IBUPROFEN], the inhibition in vivo at 200 µmol/kg in the data set on Mus musculus [1] was 32%. Moreover, the Drug metabolism entry in [2] is reported as “Active”. For the same molecule, the result in the data set on Hydroxyapatite was inactive. The UI with Mus musculus [4] is 8.3.
With `O=C(O)c1cc(O)c2c(c1)C(=O)c1cccc(O)c1C2=O` [RHEIN], the figures for the time of peak concentration (Tmax) (in [5]; in the data set on Rattus norvegicus [9]) were 2.04 h and 2.917 h, respectively. Besides, the Cmax in data set [6] is 432 ng/mL; in the data set on Rattus norvegicus [8] it was 291 ng/mL. In [7], this molecule gave an AUC(0-t) at 9 h of 1170 ng·h/mL. Moreover, the AUC(0-inf) in [10] was 1380 ng·h/mL. The mean residence time (MRT) in the data set with Rattus norvegicus [11] was 4.291 h; in the data set on Rattus norvegicus [16], 5.699 h. The molecule also had a half-life in data set [12] of 1.24 h. In [13], the MRT last was determined as 2.92 h. Moreover, the AUC in the data set on Rattus norvegicus [14] turned out to be 1394 ng·h/mL; in the data set with Rattus norvegicus [17] it was 1178 ng·h/mL. In addition, the t1/2 in the data set with Rattus norvegicus [15] came to 2.771 h. For the same molecule, the Drug metabolism result in data set [3] is given as “Active”. Moreover, the MRT inf in data set [18] was determined as 3.78 h. In addition, the outcome with Hydroxyapatite was Active.
Take `COc1ccc2c(c1)c(CC(=O)OCCOC(=O)c1cc(OC(C)=O)c3c(c1)C(=O)c1cccc(OC(C)=O)c1C3=O)c(C)n2C(=O)c1ccc(Cl)cc1`: the inhibition in vivo at 200 µmol/kg in the data set with Mus musculus [1] is 23.4%. Also, the Drug metabolism result in data set [2] and in [3] was “Active” throughout. For the same molecule, the outcome in the data set on Hydroxyapatite was Active.
As for `CC(=O)Oc1cccc2c1C(=O)c1c(OC(C)=O)cc(C(=O)OCCOC(=O)C(C)c3ccc(CC(C)C)cc3)cc1C2=O` (stereo not given), the inhibition in vivo at 200 µmol/kg in the data set with Mus musculus [1] is 35.2%. The Drug metabolism result in [2] and in data set [3] was “Active” each time. In addition, in the data set with Hydroxyapatite, the result was Active.
For the molecule `O=C(OCCOCCOCCO)c1cc(O)c2c(c1)C(=O)c1cccc(O)c1C2=O`, in the data set with Mus musculus [1], the inhibition in vivo at 200 µmol/kg was 17.4%. The Drug metabolism entry in [2] and in data set [3] was “Active” throughout. For the same molecule, in the data set on Hydroxyapatite, the result was Active.
As for `CC(C)Cc1ccc(C(C)C(=O)OCCOC(=O)c2cc(O)c3c(c2)C(=O)c2cccc(O)c2C3=O)cc1` (stereo not given), the inhibition in vivo at 200 µmol/kg in the data set with Mus musculus [1] stood at 41.2%. Further, the Drug metabolism result in data set [2] and in data set [3] was “Active” throughout. Also, the outcome with Hydroxyapatite was Active. In addition, the UI in the data set with Mus musculus [4] is 5.8.
As to `CC(=O)Oc1cccc2c1C(=O)c1c(OC(C)=O)cc(C(=O)OCCO)cc1C2=O`, the inhibition in vivo at 200 µmol/kg with Mus musculus [1] turned out to be 16%. In addition, the Drug metabolism entry in [2] and in [3] was “Active” in each case. The result in the data set on Hydroxyapatite was Active.
Take `O=C(Cc1ccccc1Nc1c(Cl)cccc1Cl)OCCOC(=O)c1cc(O)c2c(c1)C(=O)c1cccc(O)c1C2=O`: the inhibition in vivo at 200 µmol/kg with Mus musculus [1] came out at 43.9%. Moreover, the Drug metabolism result in data set [2] and in data set [3] was “Active” throughout. Also, in the data set on Hydroxyapatite, the result was Active.
For `COc1ccc2cc(C(C)C(=O)OCCOC(=O)c3cc(OC(C)=O)c4c(c3)C(=O)c3cccc(OC(C)=O)c3C4=O)ccc2c1` (stereo not given), in the data set with Mus musculus [1], the inhibition in vivo at 200 µmol/kg was 24.4%. In addition, the Drug metabolism entry in data set [2] and in [3] was “Active” throughout. Also, the outcome in the data set with Hydroxyapatite was Active.
For `CC(=O)Oc1cccc2c1C(=O)c1c(OC(C)=O)cc(C(=O)OCCOC(=O)Cc3ccccc3Nc3c(Cl)cccc3Cl)cc1C2=O`, the inhibition in vivo at 200 µmol/kg in the data set on Mus musculus [1] was determined as 44%. In addition, the Drug metabolism entry in [2] and in data set [3] was “Active” each time. In addition, the result in the data set on Hydroxyapatite was Active.
